Laboratory results from ChEMBL document CHEMBL2375304, “Synthesis and anticancer activity of novel 2-pyridyl hexahyrocyclooctathieno[2,3-d]pyrimidine derivatives” (2013).

Columns and labels:
Type in all cases: functional
OVCAR-3 = assay: Growth inhibition of human OVCAR3 cells after 48 hrs by Sulforhodamine B assay; details: OVCAR-3, 48 h
Procedure, shortened: (§1)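 Cells were preincubated 24 h at 37 °C, 5% CO2, and a time-zero plate was TCA-fixed. Five concentrations were made by serial dilution from a DMSO stock (400-fold the top concentration) and incubated 48 h. Adherent cells were fixed with 10% final TCA and suspension cells with 16%. Plates were stained with 0.4% SRB and read at 515 nm. GI50 is the concentration giving 50% reduction in net protein increase versus control.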

786-0 = assay: Growth inhibition of human 786-0 cells after 48 hrs by Sulforhodamine B assay; details: 786-0, 48 h
Procedure, shortened: (§2)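 Five-concentration SRB assay using 10-fold or ½-log serial dilutions from a DMSO stock. Exposure is 48 h at 37 °C in 5% CO2 after 24 h preincubation. TCA fixation is followed by SRB staining and a reading at 515 nm. Percentage growth is computed from time-zero, control and treated absorbances. GI50 is the concentration where [(Ti−Tz)/(C−Tz)]×100 = 50, read from the plot against log concentration.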

RXF 393 = assay: Growth inhibition of human RXF393 cells after 48 hrs by Sulforhodamine B assay; details: RXF 393, 48 h; procedure, shortened: as §1
PC-3 = assay: Growth inhibition of human PC3 cells after 48 hrs by Sulforhodamine B assay; details: PC-3, 48 h; procedure, shortened: as §1
IGROV-1 = assay: Growth inhibition of human IGROV1 cells after 48 hrs by Sulforhodamine B assay; details: IGROV-1, 48 h; procedure, shortened: as §2
HCT-15 = assay: Growth inhibition of human HCT15 cells after 48 hrs by Sulforhodamine B assay; details: HCT-15, 48 h; procedure, shortened: as §2
A549 = assay: Growth inhibition of human A549/ATCC cells after 48 hrs by Sulforhodamine B assay; details: A549, 48 h; procedure, shortened: as §2
NCI-H23 = assay: Growth inhibition of human NCI-H23 cells after 48 hrs by Sulforhodamine B assay; details: NCI-H23, 48 h; procedure, shortened: as §1
RPMI-8226 = assay: Growth inhibition of human RPMI8226 cells after 48 hrs by Sulforhodamine B assay; details: RPMI-8226, 48 h; procedure, shortened: as §1
CAKI-1 = assay: Growth inhibition of human CAKI-1 cells after 48 hrs by Sulforhodamine B assay; details: CAKI-1, 48 h; procedure, shortened: as §2
NCI-H322M = assay: Growth inhibition of human NCI-H322M cells after 48 hrs by Sulforhodamine B assay; procedure, shortened: as §1
TK-10 = assay: Growth inhibition of human TK10 cells after 48 hrs by Sulforhodamine B assay; details: TK-10, 48 h
Procedure, shortened: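 Five-concentration stage in the […]-cell-line panel, using 10-fold or ½-log serial dilutions made from a DMSO stock (400-fold). Cells were preincubated 24 h at 37 °C, then drug-exposed 48 h. A time-zero plate was fixed with TCA at dosing, adherent cells were fixed with cold TCA (10% final), and protein was stained with SRB, absorbance 515 nm. GI50 was where [(Ti−Tz)/(C−Tz)]×100 = 50, from the percent growth vs log concentration plot, expressed as log10 GI50.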

OVCAR-5 = assay: Growth inhibition of human OVCAR5 cells after 48 hrs by Sulforhodamine B assay; details: OVCAR-5, 48 h; procedure, shortened: as §1
SF-539 = assay: Growth inhibition of human SF539 cells after 48 hrs by Sulforhodamine B assay; details: SF-539, 48 h; procedure, shortened: as §1

SMILES	GI50 (OVCAR-3) [µM]	GI50 (786-0) [µM]	GI50 (RXF 393) [µM]	GI50 (PC-3) [µM]	GI50 (IGROV-1) [µM]	GI50 (HCT-15) [µM]	GI50 (A549) [µM]	GI50 (NCI-H23) [µM]	GI50 (RPMI-8226) [µM]	GI50 (CAKI-1) [µM]	GI50 (NCI-H322M) [µM]	GI50 (TK-10) [µM]	GI50 (OVCAR-5) [µM]	GI50 (SF-539) [µM]
NNc1nc(-c2ccccn2)nc2sc3c(c12)CCCCCC3	5.37	5.62	6.76	3.98	4.17	1.12	3.16	8.91	3.24	0.575	5.37	9.12	8.71	11
O=c1[nH]c(-c2ccccn2)nc2sc3c(c12)CCCCCC3	8.51	5.62	7.41	4.07	3.98	2.34	2.57	11	3.63	3.31	85.1	> 100	91.2	7.76
CN1CCN(c2nc(-c3ccncc3)nc3sc4c(c23)CCCCCC4)CC1	13.5	4.79	4.07	4.68	8.13	11.2	11.5	11.5	8.32	3.47	13.2	6.76	10.7	8.32
